# Results of several laboratories.
# Compare with care: the assays were run in different laboratories.
# Target: Aurora kinase A (AURKA, Homo sapiens, UniProt O14965)
# One construct used (O14965 1-403): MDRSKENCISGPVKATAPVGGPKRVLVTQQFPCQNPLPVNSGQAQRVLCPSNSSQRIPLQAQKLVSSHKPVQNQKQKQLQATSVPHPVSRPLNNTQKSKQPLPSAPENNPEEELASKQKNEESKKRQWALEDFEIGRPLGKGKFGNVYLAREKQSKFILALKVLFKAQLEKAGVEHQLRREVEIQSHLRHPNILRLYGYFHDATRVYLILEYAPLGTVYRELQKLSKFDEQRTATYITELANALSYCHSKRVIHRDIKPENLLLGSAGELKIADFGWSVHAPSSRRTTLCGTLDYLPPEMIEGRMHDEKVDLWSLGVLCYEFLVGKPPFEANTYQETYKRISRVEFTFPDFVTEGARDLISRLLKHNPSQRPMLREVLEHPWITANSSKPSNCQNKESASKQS
Structure (SMILES),assay,conditions,quantity,result
C[C@H]1CC[C@H](n2c3cnccc3c3cnc(Nc4ccc5c(n4)CCN(C(=O)CO)C5)nc32)CC1,"cell-free assay, competition with immobilised ligand",1 µM,remaining binding,100%
COc1ccc2oc(-c3ccc4nc(N)oc4c3)c/c(=N\c3ccccc3NC(=O)CCN)c2c1,binding,1 µM,remaining binding,98%
CC(=O)ON=C1C=CC(=C(C#N)c2ccccc2)C=C1,"enzyme activity, inhibitor, ADP detection",20 µM,activity vs control,66%
CN1CCN(C(=O)c2ccc(NC(=O)Nc3ccc(N(C)c4ccnc(Nc5ccc(CS(C)(=O)=O)cc5)n4)cc3)cc2)CC1,"binding, competition with immobilised ligand",1 µM,remaining binding,0%
C=CC(=O)N1CCC([C@@H]2CCNc3c(C(N)=O)c(-c4ccc(Oc5ccccc5)cc4)nn32)CC1,"enzyme activity, inhibitor",1 µM,inhibition,1%
C#Cc1cc(-c2cc(Nc3nc(N[C@@H](C)c4ccc(F)cn4)ncc3Cl)n[nH]2)ccc1C=O,"enzyme activity, inhibitor",0.2 µM,inhibition,82%
C=CC(=O)N1CCC[C@@H](n2nc(-c3ccc(Oc4ccccc4)cc3)c3c(N)ncnc32)C1,"enzyme activity, inhibitor",1 µM,inhibition,5%
C1=C/COCc2cc(ccc2OCCN2CCCC2)Nc2nccc(n2)-c2cccc(c2)COC/1,binding,0.1 µM,remaining binding,81%
N#Cc1ccc(NC(=O)Nc2ccccc2)cc1,"cell-free assay, competition with immobilised ligand",25 µM,remaining binding,80%
CCCCC(=O)Nc1ccc(-c2ccc3ncn(CCC)c(=O)c3c2)cn1,"binding, competition with immobilised ligand",0.5 µM,remaining binding,100%
